Data set [1] is described as follows: Microsome stability studies. It counts as in vitro ADME. To be noted: mouse microsomes; for microsomal stability (in words): Phase I, 0 to 60 min. The procedure, abridged:
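Female CD-1 mouse liver microsomes (0.5 mg/mL) with 1.5 mM NADPH in 0.1 M phosphate buffer, pH 7.4, were pre-warmed 5 min at 37 °C. Reactions were started with 1 μg/mL test compound and run at 37 °C. Aliquots taken over 0–60 min were quenched with equal-volume acetonitrile and centrifuged (20,000g, 10 min) for LCMS. Compound-stability controls under reaction conditions were included.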

Another data set can be described thus: In vivo PK studies. To be noted: female CD-1 mice, single IP 50 mg/kg, plasma. The procedure, abridged: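 Female CD-1 mice got one IP dose of 50 mg/kg in 100% DMSO. Blood was sampled from 0.25–24 h, three mice per time point (21 per compound), into sodium heparin. Plasma was spun out (1800xg, 10 min, 4 °C), frozen at −80 °C, mixed 1:1 with ACN acidified with formic or trifluoroacetic acid (0.1%, varying by compound), centrifuged and analysed by LC-MS/MS.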

The target of another data set is Human TOP2A (Homo sapiens, UniProt P11388). Briefly: TOP2A decatenation assay. Format: biochemical. To be noted: screen at 30 μM / SAR discussion. The procedure, abridged: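 For screening, TOP2A (3U/reaction) was preincubated 20 min at 37 °C with 30 μM test compound in 1.2% DMSO. Then 2 mM ATP and 35 ng kDNA were added for 1 h at 37 °C. Products ran on 0.8% agarose in TBE with 0.2 μg/mL ethidium bromide (1 h, 100 V), and decatenated bands were compared with vehicle. Dose-responses used 2-fold dilutions (58.6 nM–30 μM) and 4U enzyme.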
Chain of Human TOP2A (P11388 whole entry): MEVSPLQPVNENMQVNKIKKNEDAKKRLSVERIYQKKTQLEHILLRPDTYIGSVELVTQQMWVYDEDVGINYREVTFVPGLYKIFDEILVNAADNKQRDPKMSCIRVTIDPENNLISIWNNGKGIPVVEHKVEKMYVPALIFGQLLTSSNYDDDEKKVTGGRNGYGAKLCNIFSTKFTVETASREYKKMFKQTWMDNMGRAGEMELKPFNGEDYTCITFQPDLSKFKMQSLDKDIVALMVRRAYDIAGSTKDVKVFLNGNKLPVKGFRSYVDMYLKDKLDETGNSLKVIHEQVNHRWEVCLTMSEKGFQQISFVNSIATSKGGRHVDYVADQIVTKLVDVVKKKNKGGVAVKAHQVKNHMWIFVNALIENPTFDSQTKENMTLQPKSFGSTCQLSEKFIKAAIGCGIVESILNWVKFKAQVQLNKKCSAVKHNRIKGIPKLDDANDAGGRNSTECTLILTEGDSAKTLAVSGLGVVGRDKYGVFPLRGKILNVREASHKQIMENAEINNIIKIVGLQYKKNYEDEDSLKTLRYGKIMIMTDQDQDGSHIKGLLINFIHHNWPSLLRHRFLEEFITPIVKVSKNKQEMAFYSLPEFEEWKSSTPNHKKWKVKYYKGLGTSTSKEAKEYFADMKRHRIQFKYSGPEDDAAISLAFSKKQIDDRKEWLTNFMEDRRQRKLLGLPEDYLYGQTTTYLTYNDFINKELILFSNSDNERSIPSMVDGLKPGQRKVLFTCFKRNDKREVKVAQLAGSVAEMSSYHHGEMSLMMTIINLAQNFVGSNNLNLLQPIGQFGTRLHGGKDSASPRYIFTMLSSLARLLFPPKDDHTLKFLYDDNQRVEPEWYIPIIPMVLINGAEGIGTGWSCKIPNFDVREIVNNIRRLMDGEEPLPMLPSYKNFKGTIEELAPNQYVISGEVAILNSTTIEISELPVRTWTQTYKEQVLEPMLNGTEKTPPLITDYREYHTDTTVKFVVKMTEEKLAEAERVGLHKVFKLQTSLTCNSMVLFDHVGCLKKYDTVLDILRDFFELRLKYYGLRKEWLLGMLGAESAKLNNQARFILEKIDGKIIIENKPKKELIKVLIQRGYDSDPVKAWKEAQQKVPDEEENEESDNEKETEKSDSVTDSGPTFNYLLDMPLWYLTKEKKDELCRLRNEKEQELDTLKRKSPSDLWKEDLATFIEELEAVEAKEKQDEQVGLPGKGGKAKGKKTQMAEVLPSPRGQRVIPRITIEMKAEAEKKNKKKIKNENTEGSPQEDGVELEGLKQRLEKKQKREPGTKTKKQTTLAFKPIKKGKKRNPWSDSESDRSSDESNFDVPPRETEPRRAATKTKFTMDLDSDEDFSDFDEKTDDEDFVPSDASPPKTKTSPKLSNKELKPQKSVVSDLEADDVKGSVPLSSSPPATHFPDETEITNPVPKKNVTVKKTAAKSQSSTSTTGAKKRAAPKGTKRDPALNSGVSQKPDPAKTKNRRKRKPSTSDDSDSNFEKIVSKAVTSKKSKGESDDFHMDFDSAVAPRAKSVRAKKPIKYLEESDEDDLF

A further data set relates to SW620. Put plainly: γ-H2AX DNA damage assay. Format: cell-based. To be noted: concentration range 0–40 μM.
In a further data set the target is hTopoIIα (Homo sapiens, UniProt P11388). Briefly: TOP2A ATPase assay. It counts as biochemical. To be noted: ATP hydrolysis, Vmax unchanged, KM shifts.
Chain of hTopoIIα (P11388 whole entry): as above
A further data set relates to SW620 cells. Put plainly: Tumor organoid CSC stemness assay. Format: cell-based. To be noted: SW620 cells pretreated 24 h, colonies over seven days, vs DMSO.
The test system of data set [2] is TOP2A-dependent TCF-transcription in SW620-TOP tumor organoids. Briefly: 3D tumor organoid TOPflash reporter assay. Format: cell-based. The procedure, abridged: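 SW620 cells stably carrying pCDH-TOPflash-luc-EF1-puro were seeded at 5,000 cells/well in ultra-low-attachment U-bottom wells, centrifuged, given 2% Matrigel (final) and grown 72 h in phenol red-free RPMI-1640 with 5% FBS. Organoids were treated 72 h. One-Glo luciferase and CellTiter-Glo 3D were added 1:1 and luminescence read. TCF signal was normalised to viability, then to DMSO controls.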
For orientation: In a reporter assay the amount or activity of a reporter protein is the signal.

The subject of the next data set is SW620 tumor organoids. Briefly: SW620 tumor organoid growth in volume. It counts as cell-based. To be noted: 72 h, vs DMSO.
The test system of data set [3] is caspase 3 and 7 activity in SW620 tumor organoids. Briefly: Tumor organoid caspase 3/7 activity. Format: cell-based. To be noted: higher doses, vs DMSO. The procedure, abridged: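 SW620 cells were seeded at 2,000/well in round-bottom ultra-low-attachment 384-well plates in RPMI-1640 with 5% FBS and 2% Matrigel, grown 72 h, then treated with a range of doses for 72 h. Caspase-Glo 3/7 was added 1:1, plates shaken 30 min, and luminescence read. Staurosporine served as positive control and 0.4% DMSO as negative control.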

Data set [4] in a line: Compound aqueous solubility in PBS. Format: physicochemical. To be noted: ratio to prototype 7. The method in brief:
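Test compound (1 mg) was dissolved in 200 μL 10% DMSO in PBS, pH 7.4, and equilibrated as for the 1-propanol solutions (18 h, 25 °C), then centrifuged. The UV absorption spectrum was compared with a fully saturated 1-propanol solution, and solubility was calculated by linear regression.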

For data set [5], the system named is TOP2A mediated TCF-transcription. To be noted: cited from earlier work.
The conditions of data set [6]: cited from earlier work.
For data set [7] the following is noted: cited from earlier work. The source holds these as a separate data set.

Molecules are shown by their SMILES. Entries after “also recorded” stand apart in the source; their conditions may differ.

As to `CC(=O)Nc1ccc2c(-c3cc(F)ccc3O)ccnc2c1O` [Compound 7, 7-Acetamido-4-(5-fluoro-2-hydroxyphenyl)-8-hydroxyquinoline], the “microsomal stability (in words)” value in data set [1] is “metabolized faster within the first 30 minutes”. In “In vivo PK studies”, this molecule registered a CL of 64.5 mL/min/kg. The “inhibition of TOP2A decatenation (in words)” value (shortened to “inhibition … (in words)”) at Human TOP2A was “complete inhibition”. Also, the “DNA double stranded breaks (H2AX S139 phosphorylation immunofluorescence)” value in the data set with SW620 is “do not cause DNA DSBs”. For the same molecule, the “mode of TOP2A inhibition” value at hTopoIIα is “competitive mode of inhibition”. The “colony formation (clonogenic assay)” value in the data set with SW620 cells was “inhibit colony formation”. The “inhibition of TOP-activity (TOPflash) in words” value in data set [2] is “significantly inhibit”. In the data set on SW620 tumor organoids, the “tumor organoid growth in volume” value was “significantly inhibited tumor organoid growth”. In addition, in data set [3], the “induction of apoptosis (caspase 3 and 7 cleavage) in words” value (“induction of apoptosis” for short) is given as “induce apoptosis”.
`CC(=O)Nc1ccc2c(-c3ccccc3)ccnc2c1O` [Compound 28, 7-Acetamido-4-(phenyl)-8-hydroxyquinoline]: in [1], the “microsomal stability (in words)” value is given as “biphasic kinetics”.
For the molecule `CC(=O)Nc1ccc2c(-c3ccc(F)cc3)ccnc2c1O` [Compound 30, 7-Acetamido-4-(4-fluorophenyl)-8-hydroxyquinoline], on Human TOP2A, the “inhibition … (in words)” value is recorded as “activity is lost”.
For `CC(=O)Nc1ccc2c(-c3cccc(C(F)(F)F)c3)ccnc2c1O` [Compound 31, 7-Acetamido-4-((3-trifluoromethyl)phenyl)-8-hydroxyquinoline], in [1], the “microsomal stability (in words)” value was “not readily transformed by Phase I metabolic enzymes”. Also, at Human TOP2A, the “inhibition … (in words)” value is “excellent inhibitory activity”.
For `CC(=O)Nc1ccc2c(-c3ccc(C(F)(F)F)cc3)ccnc2c1O` [Compound 32, 7-Acetamido-4-((4-trifluoromethyl)phenyl)-8-hydroxyquinoline], on Human TOP2A, the “inhibition … (in words)” value is reported as “excellent inhibitory activity”.
For `CC(=O)Nc1ccccc1-c1ccnc2c(O)c(NC(C)=O)ccc12` [Compound 34, 7-Acetamido-4-(2-acetamidophenyl)-8-hydroxyquinoline], the “inhibition … (in words)” value at Human TOP2A is “significant loss of activity”.
For the molecule `CC(=O)Nc1ccc(-c2ccnc3c(O)c(NC(C)=O)ccc23)cc1` [Compound 35, 7-Acetamido-4-(4-acetamidophenyl)-8-hydroxyquinoline], the “microsomal stability (in words)” value in [1] was “not readily transformed by Phase I metabolic enzymes”. The “inhibition … (in words)” value against Human TOP2A is reported as “restored inhibitory activity”.
For the molecule `CC(=O)Nc1cccc(-c2ccnc3c(O)c(NC(C)=O)ccc23)c1` [Compound 36, 7-Acetamido-4-(3-acetamidophenyl)-8-hydroxyquinoline], the “inhibition … (in words)” value against Human TOP2A is reported as “significant loss of activity”.
On to `CC(=O)Nc1ccc2c(-c3cc(C(F)(F)F)ccc3O)ccnc2c1O` [Compound 37, 7-Acetamido-4-(2-hydroxy-5-trifluoromethylphenyl)-8-hydroxyquinoline], for which the “inhibition … (in words)” value against Human TOP2A is “excellent inhibitory activity”.
Still for that read-out and setting: for `CC(=O)Nc1ccc2c(-c3cc(Cl)ccc3O)ccnc2c1O` [Compound 38, 7-Acetamido-4-(5-chloro-2-hydroxyphenyl)-8-hydroxyquinoline] the value was “did not inhibit”.
`O=C(CCN1CCOCC1)Nc1ccc2c(-c3cc(F)ccc3O)ccnc2c1O` [Compound 42, 4-(5-fluoro-2-hydroxyphenyl)-8-hydroxy-7-(3-(morpholin-4-yl)propanamido)quinoline]: in data set [1], the “microsomal stability (in words)” value is on record as “least stable”. The molecule also displayed a CL in the data set “In vivo PK studies” of 62.2 mL/min/kg. For the same molecule, in the data set on SW620 tumor organoids, the “tumor organoid growth in volume” value is “significantly inhibited tumor organoid growth”. The “induction of apoptosis” value in data set [3] is “induce apoptosis”. The “solubility in PBS compared to prototype 7” value in [4] came to 3.4 times.
Consider `CC(=O)Nc1ccc2c(-c3cc4ccccc4o3)ccnc2c1O` [Compound 53, 7-Acetamido-4-(2-benzofuranyl)-8-hydroxyquinoline], for which, in data set [1], the “microsomal stability (in words)” value is listed as “not readily transformed by Phase I metabolic enzymes”. Moreover, the CL in “In vivo PK studies” is 283.2 mL/min/kg. Besides, the “inhibition … (in words)” value on Human TOP2A is listed as “complete inhibitory activity”.
`CC(=O)Nc1ccc2c(-c3cc4ccccc4s3)ccnc2c1O` [Compound 54, 7-Acetamido-4-(benzo[b]thiophen-2-yl)-8-hydroxyquinoline]: the “inhibition … (in words)” value on Human TOP2A is on record as “inhibition was lost”.
Still for that read-out and setting: the result for `CC(=O)Nc1ccc2c(-c3ccco3)ccnc2c1O` [Compound 55, 7-Acetamido-4-(2-furanyl)-8-hydroxyquinoline] reads “significant loss of activity”.
As to `CC(=O)Nc1ccc2c(-c3ccsc3)ccnc2c1O` [Compound 58, 7-Acetamido-4-(thiophen-3-yl)-8-hydroxyquinoline], in data set [1], the “microsomal stability (in words)” value is “metabolized faster within the first 30 minutes; also recorded: biphasic kinetics”. Moreover, at Human TOP2A, the “inhibition … (in words)” value is given as “improves activity compared to the 3-furanyl analog 56”.
Turning to `O=C(CN1CCOCC1)Nc1ccc2c(-c3cc4ccccc4o3)ccnc2c1O` [Compound 60, 4-(2-benzofuranyl)-8-hydroxy-7-(2-(morpholin-4-yl)acetamido)quinoline], the “microsomal stability (in words)” value in data set [1] is recorded as “not readily transformed by Phase I metabolic enzymes”. This molecule showed a CL in “In vivo PK studies” of 137 mL/min/kg. The “tumor organoid growth in volume” value in the data set on SW620 tumor organoids was “significantly inhibited tumor organoid growth”. Moreover, in [3], the “induction of apoptosis” value is reported as “induce apoptosis”.
Regarding `O=C(CCN1CCOCC1)Nc1ccc2c(-c3cc4ccccc4o3)ccnc2c1O` [Compound 61, 4-(2-benzofuranyl)-8-hydroxy-7-(3-(morpholin-4-yl)propanamido)quinoline], the half-life (in general, the time needed for the level to fall by half in the phase considered) at 1 μg/mL in data set [1] (female, CD-1, mouse, pH 7.4) was found to be 15 min. For the same molecule, the “microsomal stability (in words)” value in data set [1] is “not readily transformed by Phase I metabolic enzymes”. Also, the CL in “In vivo PK studies” was 61.8 mL/min/kg.
As to `COc1cc([C@@H]2c3cc4c(cc3[C@@H](O[C@@H]3O[C@@H]5CO[C@@H](C)O[C@H]5[C@H](O)[C@H]3O)[C@H]3COC(=O)[C@H]23)OCO4)cc(OC)c1O` [etoposide], in [5], the “effect on TOP2A mediated TCF-transcription” value (shortened to “effect”) is listed as “do not inhibit”.
For the molecule `O=C1NC(=S)NC(=O)C1C(=O)Nc1ccccc1` [merbarone], the “effect” value in [5] was “do not inhibit”.
Regarding `Cn1ccc2c(c1=O)C(=O)c1nccc3c1c-2nc1ccccc13` [neo, neoamphimedine], the solubility in water entry in [6] is “insoluble”. Moreover, the “DNA double stranded breaks (H2AX S139 phosphorylation immunofluorescence)” value in the data set on SW620 is listed as “do not cause DNA DSBs”. Further, on hTopoIIα, the “mode of TOP2A inhibition” value is “competitive mode of inhibition”. Moreover, the metabolic stability result in [7] is “metabolically unstable”. For the same molecule, the “effect” value in data set [5] is “prevents TCF-transcription”.

The values are drawn from article PMC7723234 (Journal of medicinal chemistry, 2019).
